Columns and labels:
[1] = test system: A2780; assay: Cytotoxicity against human A2780 cells after 72 hrs by MTT assay; type: functional, cell-based; conditions: A2780, 72 h
Summary of the method: (§1)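 Proliferation inhibition measured in human A2780 ovarian carcinoma, ECRF24 immortalized endothelial and HEK-293 embryonic kidney cells; IC50 values in μM reported as means ± SD.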

[2] = Cytotoxicity against human ECRF24 cells after 72 hrs by MTT assay; type: functional, cell-based; conditions: ECRF24, 72 h; summary of the method: as §1
[3] = test system: HEK293; assay: Cytotoxicity against human HEK293 cells after 72 hrs by MTT assay; type: cell-based; conditions: HEK293, 72 h; summary of the method: as §1
[4] = test system: Chorioallantoic membrane; assay: Antiangiogenic activity in chicken embryo chorioallantoic membrane model assessed as inhibition of vasculature formation at 20 uM, iv dosed for 3 consecutive days by FITC-dextran fluorescence angiography; type: functional, Gallus gallus
[5] = test system: ECRF24; assay: Angiostatic activity in human ECRF24 cells assessed as inhibition of cell migration after 7 hrs by laser scanner cytometry based wound closure assay; type: functional
Summary of the method: (§2)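 ECRF24 endothelial monolayers wounded, then incubated 7 h with compound across a concentration range; wound closure quantified to give migration inhibition. Error bars are standard error of the mean; significance set at p < 0.05 and p < 0.01.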

[6] = Angiostatic activity in human ECRF24 cells assessed as inhibition of cell migration at 50 uM after 7 hrs by laser scanner cytometry based wound closure assay; type: functional; conditions: ECRF24, 7 h; summary of the method: as §2
[7] = Selectivity index, ratio of cytotoxic IC50 for HEK293 cells to antiangiogenic activity in chicken embryo chorioallantoic membrane model

Row | SMILES | IC50 [1] [µM] | IC50 [2] [µM] | IC50 [3] [µM] | inhibition (INH) [4] [%] | inhibition [5] | inhibition at 50 µM [6] [%] | Selectivity Index [7]
1 | Cc1nc(Nc2ncc(C(=O)Nc3c(C)cccc3Cl)s2)cc(N2CCN(CCOC(=O)CCC(=O)OCCC(F)(F)C(F)(F)C(F)(F)C(F)(F)C(F)(F)C(F)(F)C(F)(F)C(F)(F)F)CC2)n1 | 118 | 96 | > 500 |  |  |  | 
2 | Cc1nc(Nc2ncc(C(=O)Nc3c(C)cccc3Cl)s2)cc(N2CCN(CCOC(=O)CCC(=O)OCCC(F)(F)C(F)(F)C(F)(F)C(F)(F)C(F)(F)C(F)(F)C(F)(F)C(F)(F)C(F)(F)C(F)(F)F)CC2)n1 | 90 | 24 | > 500 | 18 |  |  | 
3 | CCCCCCCCCCCCCCCCCCOC(=O)CCCC(=O)OCCN1CCN(c2cc(Nc3ncc(C(=O)Nc4c(C)cccc4Cl)s3)nc(C)n2)CC1 | 125 | 101 | > 500 |  |  |  | 
4 | Cc1nc(Nc2ncc(C(=O)Nc3c(C)cccc3Cl)s2)cc(N2CCN(CCOC(=O)CCCC(=O)OCCC(F)(F)C(F)(F)C(F)(F)C(F)(F)C(F)(F)C(F)(F)F)CC2)n1 | 28.3 | > 500 | > 500 |  |  |  | 
5 | CCCCCCCCOC(=O)CCCC(=O)OCCN1CCN(c2cc(Nc3ncc(C(=O)Nc4c(C)cccc4Cl)s3)nc(C)n2)CC1 | 12 | 18 | 18 |  |  |  | 
6 | CCCCCCCCOC(=O)CCC(=O)OCCN1CCN(c2cc(Nc3ncc(C(=O)Nc4c(C)cccc4Cl)s3)nc(C)n2)CC1 | 10.6 | 7.8 | 52 |  |  |  | 
7 | Cc1nc(Nc2ncc(C(=O)Nc3c(C)cccc3Cl)s2)cc(N2CCN(CCOC(=O)CCC(=O)OCCC(F)(F)C(F)(F)C(F)(F)C(F)(F)C(F)(F)C(F)(F)F)CC2)n1 | 130 | 122 | 58 |  |  |  | 
8 | CCCCCCCCCCCCOC(=O)CCC(=O)OCCN1CCN(c2cc(Nc3ncc(C(=O)Nc4c(C)cccc4Cl)s3)nc(C)n2)CC1 | 45 | 27 | > 500 |  |  |  | 
9 | Cc1nc(Nc2ncc(C(=O)Nc3c(C)cccc3Cl)s2)cc(N2CCN(CCO)CC2)n1.O [DASATINIB] | 8.7 | 5.7 | 14.3 | 8 | Dose-dependent effect | 65 | 
10 | CCCCCCCCCCOC(=O)CCCC(=O)OCCN1CCN(c2cc(Nc3ncc(C(=O)Nc4c(C)cccc4Cl)s3)nc(C)n2)CC1 | 119 | 34 | 29 |  |  |  | 
11 | Cc1nc(Nc2ncc(C(=O)Nc3c(C)cccc3Cl)s2)cc(N2CCN(CCOC(=O)CCCC(=O)OCCC(F)(F)C(F)(F)C(F)(F)C(F)(F)C(F)(F)C(F)(F)C(F)(F)C(F)(F)C(F)(F)C(F)(F)F)CC2)n1 | > 500 | 102 | > 500 |  |  |  | 
12 | CCCCCCCCCCCCCCCCCCOC(=O)CCC(=O)OCCN1CCN(c2cc(Nc3ncc(C(=O)Nc4c(C)cccc4Cl)s3)nc(C)n2)CC1 | 108 | 105 | > 500 |  |  |  | 
13 | CCCCCCCCCCCCOC(=O)CCCC(=O)OCCN1CCN(c2cc(Nc3ncc(C(=O)Nc4c(C)cccc4Cl)s3)nc(C)n2)CC1 | 53 | 135 | > 500 |  |  |  | 
14 | Cc1nc(Nc2ncc(C(=O)Nc3c(C)cccc3Cl)s2)cc(N2CCN(CCOC(=O)CCCC(=O)OCCC(F)(F)C(F)(F)C(F)(F)C(F)(F)C(F)(F)C(F)(F)C(F)(F)C(F)(F)F)CC2)n1 | 121 | 57 | > 500 | 45 | Dose-dependent effect | 15 | 25
15 | CCCCCCCCCCOC(=O)CCC(=O)OCCN1CCN(c2cc(Nc3ncc(C(=O)Nc4c(C)cccc4Cl)s3)nc(C)n2)CC1 | 22.5 | 30 | 46 |  |  |  | 

Reference: ChEMBL document CHEMBL3425443, “Improved angiostatic activity of dasatinib by modulation with hydrophobic chains” (ACS Med Chem Lett, 2015)
